Most compounds without a hit are left out; they make up all but 9.2% or so of the library.
Lmaj promast: Leishmania major promastigote growth inhibition, primary screen | Leishmania major promastigotes, resazurin fluorescence viability | inhibition, % at 10 µM | 200,000 tested, 9% active | AID 1063, 2008; in the data active = inhibition above about 50%;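 also: promastigotes grown with compound for 44 hours at 28 °C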
PTEN del growth: growth suppression of PTEN-null HCT116, primary screen, cell-based, CellTiter-Glo. 140,000 tested, 1.2% active. viability, % at 10 µM. HCT116 PTEN-null viability, 60 h; hits give low values;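 active = viability at or below a set limit, 4 SD under the median of all tested compounds, cut at about 3.7% in these data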;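 also: PTEN knockout HCT116 line with beta catenin targeted HCT116 as companion control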
Autophagy HCS: autophagy modulators in MEF cells, primary screen, imaging, high-content, MEF GFP-LC3 | MEF GFP-LC3 puncta imaging; test concentration mostly 10 µM | AID 463193, 2010 | 190,000 tested, 0.98% active | calls only at 10 µM (by protocol);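 active = percentage of spot-positive cells more than 3 SD above its plate mean, without a fluorescence outlier flag or 80% toxicity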
Dynein cargo inh: inhibitors of GR-EGFP nuclear translocation, primary screen, dynein cargo transport inhibitor project, imaging, high-content, 3617.4 mouse cells; test concentration mostly 20 µM; stimulated with dexamethasone, 1 µM; hits give low values; z-score, hits read low; 220,000 tested, 0.47% active;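 active = plate z-score of nuclear minus cytoplasmic receptor signal below a set negative limit, without overly bright fluorescence or cell loss, cut at about -3.5 in these data, passing the limit was not always enough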;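 also: z-score of nuclear minus cytoplasmic ring GR-EGFP intensity difference per well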
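Buffer or medium: Induction medium lacking tetracycline, stripped serum | Also added: Dexamethasone agonist, 1.0 µM final, for 30 min | Timing: 48 h induction, 1 h compound, 30 min dex at 37 °C | Detection: Formaldehyde fixation, Hoechst nuclear stain, 10x automated fluorescence imaging | Measure: Nuclear versus cytoplasmic GR-EGFP signal, averaged per well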
bCat KO growth: primary screen for growth suppressors in beta-catenin knockout HCT116 cells (colon tumor, human); HCT116 beta-catenin knockout viability, CellTiter-Glo, 60 h; hits give low values; viability, % at 10 µM; 140,000 tested, 1.5% active; AID 818, 2007;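 active = viability at or under a set limit, the compound median less 4 SD, cut at about 6% in these data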
Each line names hits and unclear results; the compound was inactive in the other large screens.

O=C(NCc1cccnc1)c1cc(S(=O)(=O)N2CCCCC2)ccc1Cl	none
c1ccc(-n2ncc3c(NCc4cccs4)ncnc32)cc1	none
Cc1ccccc1Nc1nc(N)nc(COC(=O)c2cccc(S(=O)(=O)N(C)C)c2)n1	Lmaj promast 66
CC(=O)c1cc(C#N)c(N2CCCC2)nc1C	Lmaj promast 100.4 (no result: PTEN del growth, bCat KO growth)
COC(=O)c1ccc(CSc2nc3ccccc3c(=O)n2Cc2ccco2)o1	Lmaj promast 97
Cc1ccc(S(=O)(=O)c2cnc(-c3ccccc3)nc2N2CCCCC2)cc1	none (no result: PTEN del growth, bCat KO growth)
Cc1cc(N)n(Cc2ccc(Cl)cc2)n1	none (no result: PTEN del growth, bCat KO growth)
CCn1cc([N+](=O)[O-])c(C(=O)N2N=C3/C(=C/c4cccs4)CCCC3C2c2cccs2)n1 (stereo not drawn)	none
O=C(/C=C/c1ccccc1F)c1ccoc1	bCat KO growth 5.3
CCCOc1ccc(C(=O)NNC(=S)NC(=O)CC)cc1	Lmaj promast 95, bCat KO growth 5.5
CC#CC[N+](C)(C)CCCCCCCCCCCC	Lmaj promast 100, PTEN del growth 0.6, bCat KO growth 0.8
O=C(NN1C(=O)c2ccccc2C1=O)c1ccccc1[N+](=O)[O-]	none (no result: PTEN del growth, bCat KO growth)
Fc1ccccc1COc1cccc(/C=N/n2cnnc2)c1	none
N#CCCN(C(=O)COc1ccc(C#N)cc1)c1ccc(F)cc1	none (no result: PTEN del growth, bCat KO growth)
COc1ccccc1C(=O)ON=C1c2ccccc2-c2ccccc21	Lmaj promast 50.8
CC1CC(C)CN(CCCOc2ccccc2[N+](=O)[O-])C1 (stereo not drawn)	Lmaj promast 81.0
COc1ccc(OC)c(NC(=O)c2sc3nc(Cc4ccccc4)cc(C(F)(F)F)c3c2N)c1	Autophagy HCS active
CC(NC(=O)CC(c1ccccc1)c1cc(Cl)ccc1O)c1ccccc1 (stereo not drawn)	Lmaj promast 98
CC(C)[C@H](NC(=O)c1ccccc1)C(=O)OCC(=O)/C=C1/N(C)c2ccccc2C1(C)C	none
N#Cc1ccc(/C=C/C(=O)c2ccc3c(c2)OCO3)cc1	none (no result: PTEN del growth, bCat KO growth)
OCCN1CCN(CCOc2cccc(Cl)c2)CC1	Lmaj promast 90
Cc1ccc(NC(=S)N/N=C/c2c(C)[nH]c3ccccc23)cc1	Autophagy HCS active (no result: PTEN del growth, bCat KO growth)
N=C1/C(=C/c2cccn2CCOc2ccccc2)C(=O)N=C2SC=C(c3ccccc3)N12	Lmaj promast 59
CCN1/C(=C/c2ccc3cccc(C)c3[n+]2CC)Sc2ccccc21	Lmaj promast 101, PTEN del growth 2.0, Autophagy HCS active, bCat KO growth 1.7
COc1cccc(C2CC(c3cccc(NS(C)(=O)=O)c3)=NN2C(=O)c2ccccc2)c1OC (stereo not drawn)	none
COc1ccc(C(=O)C2CCCN(C(=O)CCc3scnc3C)C2)c(C)c1 (stereo not drawn)	none (no result: PTEN del growth, bCat KO growth)
O=C1CC(c2ccccc2)CC(=O)C1CS(=O)(=O)c1ccccc1 (stereo not drawn)	none (no result: PTEN del growth, bCat KO growth)
CCN1C(=O)c2cccc3c(S(=O)(=O)NCCCN4CCOCC4)ccc1c23	Lmaj promast 78.0
CCc1c(C)nc2cc(-c3cc(OC)cc(OC)c3)nn2c1N1CCN(CCN2CCOCC2)CC1	Lmaj promast 88
Cc1ccc(Nc2ccc([N+](=O)[O-])nc2[N+](=O)[O-])cc1	Lmaj promast 69.8
Cc1ccc(Nc2nc(N)nc(CN3CCc4ccccc4C3)n2)cc1	none
Cc1nc2cc(-c3cccc(F)c3)nn2c(N2CCN(C(=O)c3ccco3)CC2)c1C	none
Cc1ccc(C)c(-n2cc(CN3CCCN(C=O)CC3)c(-c3ccccc3)n2)c1	none (no result: PTEN del growth, bCat KO growth)
CCOC(=O)c1c(NC(=O)Cn2cc([N+](=O)[O-])cn2)sc2c1CCC2	none
O=C(N/C(=C/c1cccc([N+](=O)[O-])c1)C(=O)N1CCCCC1)c1cccs1	Lmaj promast 90
Fc1cccc(/C=N/Nc2ccc3ccccc3n2)c1	Lmaj promast 52 (no result: PTEN del growth, bCat KO growth)
COc1ccc2nc(/N=C(\N)NC(=O)C(C)(C)C)nc(C)c2c1	Lmaj promast 50.8
Cc1ccc(Sc2ccc([N+](=O)[O-])cc2[N+](=O)[O-])nc1	Lmaj promast 58
Cc1cccc(CN2CCN(C(c3ccccc3)c3ccc(Cl)cc3)CC2)c1 (stereo not drawn)	Lmaj promast 63
COc1ccc(-n2ncc3c(NCCN4CCOCC4)ncnc32)cc1	Lmaj promast 92
COc1ccc(NC(=O)c2ccc3c(=O)n(-c4ccc(OC)cc4OC)c(=S)[nH]c3c2)c(OC)c1	Lmaj promast 69.3 (no result: PTEN del growth, bCat KO growth)
O=C(CN1C(=O)c2ccc([N+](=O)[O-])cc2C1=O)Nc1nccs1	none (no result: PTEN del growth, bCat KO growth)
CCN(CC)S(=O)(=O)c1ccc(N(C)C)c(NC(=O)C2CCCC2)c1	none (no result: Lmaj promast, PTEN del growth, Autophagy HCS, bCat KO growth)
O=C(NC(Cc1ccccc1)C(=O)NCc1ccccn1)c1ccco1 (stereo not drawn)	none
N#CC1=C(N)NC(SCc2ccc(F)cc2)=C(C#N)C12CCCCC2	Lmaj promast 98.5
COc1ccc(C)cc1-n1nnnc1SCc1nc2ccccc2s1	Lmaj promast 83
CCCC1=[N+](CC)CCn2c(C)ccc21	none
COc1ccc(S(=O)(=O)/N=C2/C=CC(=O)C(C)=C2C)cc1	none
COc1ccc(NC(=O)CN(c2ccc([N+](=O)[O-])cc2)S(=O)(=O)c2ccccc2)c(OC)c1	Lmaj promast 74.7
c1ccc(CCn2c(SCc3ccccc3)nnc2-c2ccncc2)cc1	none
O=C(NCc1ccco1)c1ccc(N2CCOCC2)c([N+](=O)[O-])c1	none (no result: PTEN del growth, bCat KO growth)
Cc1cccc(-c2nnn3c2nc(NCCc2ccc(S(N)(=O)=O)cc2)c2ccccc23)c1	none
CCN1CCN(c2cc(C)c3cc(NC(=S)N4CCCCC4)ccc3n2)CC1	Lmaj promast 58 (no result: PTEN del growth, bCat KO growth)
Cc1ccccc1NC(=O)c1c2c(nc3ccccc13)CCC2	none (no result: PTEN del growth, bCat KO growth)
COc1ccc(/C=N/NC(=O)c2c(C)nc3ccc(Br)cn23)cc1OC	none (no result: Lmaj promast, PTEN del growth, Autophagy HCS, bCat KO growth)
c1ccc(OCCCCn2cnc3ccccc32)cc1	none
c1ccc2c(N3CCOCC3)nc(-c3ccncc3)nc2c1	Lmaj promast 91.8
CSc1ccccc1C(=O)C1CCCN(S(=O)(=O)c2c(C)noc2C)C1 (stereo not drawn)	none (no result: PTEN del growth, bCat KO growth)
